Results gathered from unrelated publications.
Lines come from different studies, so protocols differ.
HTR2B: 5-hydroxytryptamine receptor 2B (HTR2B, Homo sapiens, UniProt P41595)
mraY: mraY (Staphylococcus aureus, UniProt Q2FZ93)

CCN1/C(=C/C(C)=O)Sc2ccc(F)cc21 — inhibition (Gastrin/cholecystokinin type B receptor (CCKBR, Homo sapiens, UniProt P32239); ligand displacement; radioligand; 10 µM): 1.43%
COc1cc2c3c(c1OC)-c1c(OC)ccc(NC(C)=O)c1CC3N(C)CC2 (stereo not drawn) — inhibition (HTR2B; ligand displacement; radioligand; 10 µM): 20%
CCCCCCC#Cc1cncc(-c2nnc(SC[C@H]3O[C@@H](n4ccc(=O)[nH]c4=O)[C@H](O)[C@@H]3O)n2C)c1 — inhibition (mraY; cell-free assay; inhibitor; 250 µM): 0%
COc1cc2c3c(c1OC)-c1c(OC)ccc(-c4ccc(C#N)cc4)c1CC3N(C)CC2 (stereo not drawn) — inhibition (5-hydroxytryptamine receptor 2C (HTR2C, Homo sapiens, UniProt P28335); ligand displacement; radioligand; 10 µM): 24%
CCCCCCC#Cc1cncc(-c2nnc(SCc3ccc(Cl)cc3)n2CCO)c1 — inhibition (mraY; cell-free assay; inhibitor; 250 µM): 0%
NC/C(=C\F)COc1cccc(Cn2c(=S)[nH]c(=O)c3[nH]cnc32)c1 — inhibition (B2 bradykinin receptor (BDKRB2, Homo sapiens, UniProt P30411); ligand displacement; radioligand; 10 µM): < 50%
CCCCCCC#Cc1cncc(-c2nnc(SCc3cc(=O)[nH]c4ccccc34)n2C)c1 — inhibition (mraY; cell-free assay; inhibitor; 250 µM): 30%
Cc1cc(O)c(-c2ccc([C@@H](C)CN(C)C)cc2)c2c1[nH]c(=O)c1sccc12 — inhibition (Acylglycerol kinase, mitochondrial (Homo sapiens, UniProt Q53H12); enzyme activity; inhibitor; 0.1 µM; lysate): 1.28%
CC[N+]1(C)CCc2cc(OC)c(OC)c3c2C1Cc1cccc(OC)c1-3 (stereo not drawn) — inhibition (HTR2B; ligand displacement; radioligand; 10 µM): 26%
Cc1cc(F)cc2c(CCC(=O)N[C@@H]3C(=O)NC[C@H]3O)c(-c3ccc(F)cc3)[nH]c12 — inhibition (Substance-P receptor (TACR1, Homo sapiens, UniProt P25103); cell-free assay; 10 µM): 25%
COc1cc2c3c(c1OC)-c1c(OC)ccc(N4CCOCC4)c1CC3N(C)CC2 (stereo not drawn) — inhibition (HTR2B; ligand displacement; radioligand; 10 µM): 80%
CCCCCCC#Cc1cncc(-c2nnc(SC[C@H]3O[C@@H](n4ccc(=O)[nH]c4=O)[C@H](O)[C@@H]3O)n2CCCN)c1 — inhibition (mraY; cell-free assay; inhibitor; 250 µM): 44%
